High-throughput results: PubChem, Broad Institute
MLL AF4-AF9 inh: inhibitors of AF4 peptide binding to AF9, primary screen, biochemical, AlphaScreen, biotin-AF4 peptide, FLAG-AF9, single point | 0.47% of 350,000 active | Protein AF-9 (Homo sapiens), P42568 | inhibition, % at 10 µM;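 active means every replicate reaching a set inhibition limit, whatever the replicate mean, cut at about 25% in these data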
GSIS activator: GLuc luminescence reporter in INS-1E cells, primary screen for activators of glucose-dependent secretion of insulin; 0.61% of 370,000 active; INS-1E GLuc reporter insulin secretion, 2-3 h; activation, % at 16.6 µM;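 active means lowest replicate activation of at least 40%, so every replicate reaches that level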
E-selectin induc: E-selectin induction in HUVECs, primary screen, imaging, HUVEC, immunofluorescence imaging, single point. activation, % at 7.58 µM. 0.37% of 260,000 active. normalized: neutral wells 0, TNF-alpha wells 100;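 active means mean E-selectin-positive cell signal at least 10% of the positive control, reached in at least 60% of replicates, without over 20% cell loss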
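material = human umbilical vein endothelial cells (HUVEC), E-selectin induction | quantity = 3,000 cells/well | medium = EGM-2 growth medium on 0.1% gelatin-coated wells | technique = immunofluorescence imaging | read-out basis = % PE-positive cells | control set = TNF-alpha positive control, DMSO neutral control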
RAD54 inh: inhibitors of human RAD54 branch migration, primary screen, biochemical, fluorescence, single point; RAD54 Holliday junction branch migration, FAM/BHQ fluorescence; inhibition, % at 10.4 µM; AID 602329, 2012; 0.14% of 360,000 active; DNA repair and recombination protein RAD54-like (Homo sapiens), Q92698;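 active means mean normalized replicate activity at least 40 and at least half of replicates scoring 40 or more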;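 further: inhibitors cause a drop in the FAM fluorescence signal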
rRNA inh HTS: reduced GFP signal of wild-type E. coli, primary screen, bacterial rRNA inhibitor project, GFP/RFP fluorescence, OD600, single point. 1.6% of 350,000 active. E. coli WT GFP vs humanized-ribosome RFP mutants, 24 h; stronger effect = lower value; DMSO median 0, no signal -100. AID 720706, 2013. GFP signal change (wild-type ribosome), % (test concentration not listed);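 active means significant combined selectivity score with lowered wild-type GFP, culture density cut under 30%, mutant RFP and density less affected; inactive means any of these conditions unmet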
RAD52 inh: RAD52 DNA annealing inhibitors, primary screen, biochemical, FRET, single point, set 2; recombinant RAD52 DNA annealing, FRET fluorescence; inhibition, % at 18.7 µM; DNA repair protein RAD52 homolog (Homo sapiens), P43351; AID 651710, 2012; 0.46% of 360,000 active;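 active means every replicate showing at least 50% inhibition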
Target sequence (P43351 whole entry, looked up): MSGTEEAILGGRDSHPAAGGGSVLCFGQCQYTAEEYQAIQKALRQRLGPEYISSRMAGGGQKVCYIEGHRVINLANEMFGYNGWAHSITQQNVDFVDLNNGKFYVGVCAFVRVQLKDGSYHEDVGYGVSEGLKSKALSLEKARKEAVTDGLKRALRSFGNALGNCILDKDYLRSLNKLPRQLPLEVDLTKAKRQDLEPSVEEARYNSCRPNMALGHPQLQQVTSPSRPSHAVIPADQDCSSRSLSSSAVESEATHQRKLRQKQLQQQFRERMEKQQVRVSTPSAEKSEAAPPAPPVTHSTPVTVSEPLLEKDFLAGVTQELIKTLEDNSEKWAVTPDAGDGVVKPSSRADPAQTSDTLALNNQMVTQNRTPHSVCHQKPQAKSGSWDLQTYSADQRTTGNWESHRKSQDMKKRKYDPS
Large screens that a line does not name were inactive; ! = a repeat was not active. Shown are actives, neighbours in structure and some others; about 2.6% of the full set was active somewhere.

O=[N+]([O-])c1cccc(N=NNc2cccc([N+](=O)[O-])c2)c1	rRNA inh HTS -27.1
Cc1ccc(-c2cc(C(=O)NNC(=O)c3csc(N4CCOCC4)n3)c3ccccc3n2)cc1	rRNA inh HTS -19
O=C(NN=Cc1ccc2c(c1)OCO2)NN=Cc1ccc2c(c1)OCO2	rRNA inh HTS -21
CC(=O)Nc1ccc(NC(=S)NC(=O)C2CCCC2)cc1	none
CCC(=O)N1CC2(CCN(Cc3cccnc3)CC2)c2c(n(C)c3cc(OC)ccc23)[C@H]1CO	none (no result: RAD54 inh)
CO[C@@H]1CN(C)C(=O)c2cc(NC(=O)Nc3cc(F)ccc3F)ccc2OC[C@H](C)NC[C@H]1C	none
O=C1c2ccccc2S(=O)(=O)c2cc(N3CCC(C(=O)N4CCCCC4)CC3)ccc21	rRNA inh HTS -21 (no result: E-selectin induc, RAD54 inh)
CCOC(=O)c1c(C)c(C(=O)Nc2ccc(N(C)C)cc2)c(C)n1CC	rRNA inh HTS -16 (no result: E-selectin induc)
Cc1c(Cc2ccccc2)sc(NC(=O)c2ccco2)c1C(N)=O	GSIS activator 86.0 (no result: MLL AF4-AF9 inh, E-selectin induc, rRNA inh HTS, RAD52 inh)
O=C(Cc1ccc(Cl)cc1)NCCc1ccc(F)cc1	rRNA inh HTS -24.4
Cn1ccc2c(-c3ccc(F)nc3)cc3c(c21)C1CCC3O1 (centres undefined)	none
CO[C@H]1CN(C)C(=O)c2ccc(NC(=O)C3CC3)cc2OC[C@H](C)NC[C@@H]1C	none (no result: RAD54 inh)
Oc1ccc(Br)cc1/C=N/NC(=S)NCCc1ccccc1	none (no result: E-selectin induc)
CN1CCN(CC(=O)Nc2nc3ccccc3s2)CC1	none (no result: E-selectin induc)
O=C(Nc1ncc([N+](=O)[O-])s1)c1ccc2c(c1)OCO2	none (no result: E-selectin induc)
CCOC(=O)c1cccc(NC(=O)CCc2ccccc2)c1	none
O=C(Nc1ccc(C(F)(F)F)cc1)N1C[C@@H]2N[C@H](C1)C2c1ccc(-c2cccc(F)c2)cc1 (some centres undefined)	GSIS activator 113.5, RAD52 inh 62.1 (no result: RAD54 inh)
Cc1ccc(C(=O)NC(=S)Nc2ccc(CN3CCCCC3)cc2)c(C)c1	E-selectin induc 26 (no result: RAD54 inh)
CC(=O)N1CCN(C(=O)c2oc3ccccc3c2C)CC1	none
Cc1cc(CCNC=O)c(C)c2c1oc1ccccc12	GSIS activator 57.1 (no result: RAD54 inh)
CN1[C@@H]2c3ccc(C4=CCCCC4)c(=O)n3C[C@H]1[C@H](CO)[C@H]2C(=O)NCc1cc(F)cc(F)c1	none
CCNC(=O)C[C@@H]1CC[C@@H](NS(=O)(=O)c2ccc(F)cc2)[C@@H](CO)O1	none
C[C@@H]1CCCCO[C@H](CN(C)C(=O)Nc2ccc(C(F)(F)F)cc2)[C@H](C)CN([C@@H](C)CO)C(=O)c2cc(N(C)C)ccc2O1	RAD52 inh 78
COc1ccc([C@H]2CC(=O)C=C(/C=C/c3ccccc3)C2)cc1OC	MLL AF4-AF9 inh 29.5 (no result: E-selectin induc)
COC(=O)C1=C(C)N(Cc2ccc(C(F)(F)F)cc2)C(=NCc2ccccc2C(F)(F)F)NC1c1ccc(Cl)cc1 (centres undefined)	GSIS activator 49.1 (no result: MLL AF4-AF9 inh, RAD54 inh)
COc1ccccc1-c1cnc2c(c1)C(=O)N([C@H](C)CO)C[C@H](C)[C@@H](CN(C)C(C)=O)O2	none
Cc1csc(SCC(=O)NCCc2ccc(Cl)cc2)n1	none (no result: RAD54 inh)
CC(C)Nc1nc(Nc2ccc(C(N)=O)cc2)c2sccc2n1	GSIS activator 70.0
C[C@@H]1CCCCO[C@H](CN(C)Cc2ccc(C(F)(F)F)cc2)[C@H](C)CN([C@H](C)CO)C(=O)c2cc(N(C)C)ccc2O1	MLL AF4-AF9 inh 35
COc1ccc(CSC2=C(C#N)C(=O)NC3(CCCCC3)S2)cc1	rRNA inh HTS -28.1 (no result: GSIS activator)
COc1ccc(/C=N/NC(=O)CCSc2nc3ccccc3s2)cc1	rRNA inh HTS -26 (no result: E-selectin induc, RAD54 inh)
NC(=O)C1CCN(c2cc(N3CCOCC3)ccc2[N+](=O)[O-])CC1	none
O=C(C=C=Nc1ccccc1)C(=O)N=C=Cc1ccccc1	rRNA inh HTS -30.7 (no result: RAD54 inh)
COc1cc(/C=C/C(=O)OCC(=O)NCCc2ccccc2)ccc1OC(F)F	GSIS activator 61.1
CC(C)Cn1c(=O)c(C(=O)Nc2ccncc2)c(O)c2ccccc21	rRNA inh HTS -26 (no result: E-selectin induc)
N=C(N)c1ccc(Cl)cc1	none (no result: E-selectin induc, RAD54 inh)
COc1ccc(-c2ccc(C3[C@@H]4CN(S(=O)(=O)c5cccc(C)c5)C[C@H]3N4)cc2)cc1 (some centres undefined)	RAD52 inh 71! (no result: RAD54 inh)
CCCC#Cc1cnc2c(c1)C(=O)N([C@H](C)CO)C[C@@H](C)[C@H](CN(C)C(=O)Nc1c(C)noc1C)O2	none
CCOc1ccc2nc(NC(=O)C3CCCO3)sc2c1 (centres undefined)	none
C[C@@H]1CCCCO[C@@H](CN(C)Cc2ccncc2)[C@H](C)CN([C@H](C)CO)C(=O)c2cc(NC(=O)c3ccccc3)ccc2O1	none
CCOC(=O)C(C)Oc1cccc2c(=O)n(CC(=O)NCc3ccc(F)cc3)ccc12 (centres undefined)	GSIS activator 42.0
CCc1nc2ccc(C(=O)NCCOc3ccc(OC)cc3)cn2c1N(C)Cc1ccc(N(C)C)cc1	rRNA inh HTS -23.4
O=c1[nH]c(SCCOc2ccccc2F)nc2ccccc12	none (no result: E-selectin induc, RAD54 inh)
Cc1ccc(NC(=O)CCC(=O)N/N=C/c2ccccc2O)cc1	none
COCC#Cc1ccc2c(c1)O[C@H](CN(C)C(=O)C1CC1)[C@H](C)CN([C@H](C)CO)S2(=O)=O	none
COc1ccc(CN(C)C[C@H]2Oc3c(NC(=O)c4cnccn4)cccc3C(=O)N([C@@H](C)CO)C[C@@H]2C)cc1	none
COc1ccc2c3c(n(C)c2c1)[C@@H](CO)NCC31CCN(Cc2cc(F)ccc2F)CC1	MLL AF4-AF9 inh 32.5 (no result: RAD54 inh)
COc1ccc(S(=O)(=O)Nc2ccc3c(c2)CC(=O)N([C@H](C)CO)C[C@@H](C)[C@H](CN(C)C(=O)NC2CCCCC2)O3)cc1	E-selectin induc 48
S=C(NCc1ccco1)N/N=C/c1ccc(Cl)cc1	rRNA inh HTS -38.7 (no result: RAD54 inh)
O=C(Cc1ccccc1)NC(NC(=O)Cc1ccccc1)c1cccc([N+](=O)[O-])c1	none (no result: E-selectin induc, RAD54 inh)
COc1ccc(NC(=O)Nc2ccc3c(c2)CC(=O)N([C@@H](C)CO)C[C@@H](C)[C@@H](CN(C)C(=O)Nc2ccc(OC)cc2)O3)cc1	none
